Assay outcomes: PubChem BioAssay, Broad Institute
Shown are actives, neighbours in structure and some others; about 5.8% of the full set was active somewhere.
GASC1 inh – inhibitors of GASC-1 (KDM4C) histone demethylase, primary screen, biochemical, single concentration HTS; GST-KDM4C 2-372, H3K9me3 peptide, LANCE TR-FRET; Lysine-specific demethylase 4C (Homo sapiens), Q9H3R0; 96,000 compounds, 0.15% hits; inhibition, % at 12.5 µM;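 active = mean replicate inhibition above about 25%, with at least 55% of replicates also reaching it, limit read from the data, passing the limit was not always enough; inconclusive = only one of those two conditions met; inactive = neither condition met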
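Material: GST-tagged GASC-1 (JMJD2C) catalytic fragment, aa 2-372. Input: enzyme final amount 10 nM. Medium: HEPES buffer, pH 7.5, plus ascorbate. Reagent: H3K9me3 peptide substrate, Fe(II), 2-oxoglutarate. Doses: single dose. Times: reaction 30 min RT, detection step 1 h RT. Measured by: LANCE TR-FRET. Evaluation: Fall in 671/618 emission ratio as inhibition.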
T cruzi growth-1 – T. cruzi intracellular proliferation inhibitors, primary screen, cell-based, beta-gal Tulahuen parasites, NIH3T3 host, luminescence; AID 624255, 2012; inhibition, % at 8.34 µM; T. cruzi beta-gal in NIH3T3, GalScreen luminescence, 90 h; 77,000 compounds, 5.9% hits;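 active = mean inhibition above about 93%, with at least 55% of replicates each passing it, limit read from the data, passing the limit was not always enough; inconclusive = only one of those two conditions holds; inactive = neither condition holds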
Pf Dd2 inh – P. falciparum Dd2 growth inhibitors, primary screen, SYBR Green fluorescence, single dose replicates; 72 h; hits give low values; activity change, % at 10 µM; 94,000 compounds, 2.3% hits; AID 1159554, 2015; in the data active = activity change below about -80%; inconclusive = no clear call, values can overlap the other calls
IDH1 mut inh – inhibitors of IDH1 R132H reductase, primary screen, biochemical, plate reader, single point. Isocitrate dehydrogenase [NADP] cytoplasmic (Homo sapiens), O75874. diaphorase/resazurin fluorescence, 60 min. inhibition, % at 10 µM. 70,000 compounds, 0.18% hits. AID 624101, 2012; in the data active = inhibition above about 34%; inconclusive = no clear call, values can overlap the other calls; inactive = below about 11%;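 also: 0% = DMSO and 100% = no enzyme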
Target sequence (O75874 whole entry R132H): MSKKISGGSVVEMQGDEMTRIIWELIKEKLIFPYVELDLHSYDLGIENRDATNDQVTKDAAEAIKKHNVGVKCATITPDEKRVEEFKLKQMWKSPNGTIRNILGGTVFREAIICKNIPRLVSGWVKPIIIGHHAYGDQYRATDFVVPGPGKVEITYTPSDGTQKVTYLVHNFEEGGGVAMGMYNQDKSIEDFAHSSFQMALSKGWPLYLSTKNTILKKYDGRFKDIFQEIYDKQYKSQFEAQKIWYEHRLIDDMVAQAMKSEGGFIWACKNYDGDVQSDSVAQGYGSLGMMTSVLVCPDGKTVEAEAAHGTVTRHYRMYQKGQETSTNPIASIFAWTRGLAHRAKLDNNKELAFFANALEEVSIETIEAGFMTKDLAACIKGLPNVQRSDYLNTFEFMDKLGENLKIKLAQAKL
T cruzi growth-2 – T. cruzi intracellular proliferation inhibitors, confirmation, cell-based, NIH3T3 host, beta-gal parasite, luminescence, cherry-pick. shares compounds with T cruzi growth-1. T. cruzi beta-gal in NIH3T3, GalScreen luminescence, 90 h. inhibition, % at 8.35 µM. 5,600 compounds, 72% hits;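 active = mean replicate inhibition above about 95% and at least 55% of replicates individually reaching it, limit read from the data; inconclusive = only one of the two criteria is met; inactive = neither criterion is met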
T cruzi growth-3 – inhibitors of intracellular T. cruzi replication, confirmation, NIH3T3 host cells, beta-gal parasites, cherry-pick, set 2 | shares compounds with T cruzi growth-1 | T. cruzi beta-gal in NIH3T3, GalScreen luminescence, 90 h | inhibition, % at 2.09 µM | 5,600 compounds, 21% hits | AID 651740, 2012;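 active = mean inhibition above about 95%, with at least 55% of replicates also reaching it, limit read from the data; inconclusive = meets just one of the two conditions; inactive = meets neither condition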;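 also: plate controls were neutral control median for no effect and positive control median for full effect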
NIH3T3 tox – cytotoxicity in mouse NIH/3T3 fibroblasts, confirmation, cytotoxicity control for T. cruzi proliferation inhibitor project, cell-based, cherry-pick, single point. cytotoxicity (signal decrease), % at 8.35 µM. AID 651742, 2012. NIH/3T3 viability, CellTiter-Glo ATP luminescence, 90 h. shares compounds with T cruzi growth-1. 5,600 compounds, 14% hits;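 active = mean signal decrease across replicates above about 35% based on untreated-well scatter, with enough replicates individually passing, limit read from the data; inconclusive = no rule stated though some were filed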;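 also: 0% = median of neutral control wells and 100% = median of positive control wells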
NIH3T3 tox 2 – NIH/3T3 fibroblast cytotoxicity, confirmation, cytotoxicity control, cell-based, cherry-pick, single point, set 2; shares compounds with T cruzi growth-1; NIH/3T3 viability, CellTiter-Glo ATP luminescence, 90 h; inhibition, % at 24.9 µM; 5,600 compounds, 56% hits; AID 651744, 2012;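 active = mean loss of cell viability signal at or above a set limit, and enough replicates individually reaching it; inconclusive = meets only the mean limit or only the replicate share; inactive = meets neither condition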;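 also: 0% = median of neutral control wells and 100% = median of positive control wells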
An asterisk follows results filed as active.

Screening O=S(=O)(Cc1ccccc1)N1CCCCN2[C@H](C1)[C@@H](c1ccc(-c3ccccc3)cc1)[C@@H]2CO returned GASC1 inh 0, T cruzi growth-1 115*, Pf Dd2 inh -18, T cruzi growth-2 101*, T cruzi growth-3 89, NIH3T3 tox 22 and NIH3T3 tox 2 96*.
For CCCC#Cc1ccc([C@H]2[C@@H](C#N)N(C(=O)C3CCCCC3)[C@H]2CO)cc1 the results were GASC1 inh -1, T cruzi growth-1 91 and Pf Dd2 inh -59.
Cc1cc(Br)c2c(c1)C(O)(CC(=O)c1ccco1)C(=O)N2C (stereo not given) was read as IDH1 mut inh 0.
`C[C@@H]1CCCCO[C@H](CN(C)Cc2ccc3c(c2)OCO3)[C@H](C)CN([C@H](C)CO)C(=O)c2cc(NC(=O)Nc3ccc(F)cc3)ccc2O1` gave GASC1 inh -4, T cruzi growth-1 96*, Pf Dd2 inh -74, T cruzi growth-2 103*, T cruzi growth-3 59, NIH3T3 tox 21 and NIH3T3 tox 2 104*.
COc1ccccc1-c1ccc([C@H]2[C@@H](CO)N3CCCCN(C(=O)NC4CCCC4)C[C@@H]23)cc1 was read as GASC1 inh 0, T cruzi growth-1 100*, Pf Dd2 inh 25, T cruzi growth-2 109*, T cruzi growth-3 81, NIH3T3 tox -11 and NIH3T3 tox 2 34*.
`CC(C)NC(=O)N1[C@H](C#N)[C@@H](c2ccc(C#CC3CCCCC3)cc2)[C@@H]1CO` gave GASC1 inh 1, T cruzi growth-1 96*, Pf Dd2 inh -73, T cruzi growth-2 96*, T cruzi growth-3 113*, NIH3T3 tox -2 and NIH3T3 tox 2 105*.
C[C@@H]1CN([C@H](C)CO)S(=O)(=O)c2ccc(C#Cc3ccccc3)cc2O[C@H]1CN(C)C(=O)C1CC1 was read as GASC1 inh -3, T cruzi growth-1 58, Pf Dd2 inh -79 and IDH1 mut inh 1.
For O=C(CSc1nnc(-c2cccc(Cl)c2)n1-c1ccccc1)Nc1ccccc1 the results were IDH1 mut inh 0.
Screening C[C@@H]1CN([C@@H](C)CO)C(=O)c2cc(NC(=O)Nc3ccc(F)cc3)ccc2O[C@@H](C)CCCCO[C@@H]1CN(C)Cc1ccc(C(F)(F)F)cc1 returned GASC1 inh 0, T cruzi growth-1 101*, Pf Dd2 inh -76, T cruzi growth-2 105*, T cruzi growth-3 114*, NIH3T3 tox 21 and NIH3T3 tox 2 3.
Screening C[C@@H]1CCCCO[C@H](CN(C)C(=O)Nc2ccc3c(c2)OCO3)[C@H](C)CN([C@H](C)CO)C(=O)c2cc(NC(=O)Nc3ccc(F)cc3)ccc2O1 returned GASC1 inh -2, T cruzi growth-1 102*, Pf Dd2 inh -88*, IDH1 mut inh 1, T cruzi growth-2 100*, T cruzi growth-3 64, NIH3T3 tox -10 and NIH3T3 tox 2 -4.
For C[C@H]1CN([C@@H](C)CO)S(=O)(=O)c2ccc(-c3ccc(F)cc3)cc2O[C@@H]1CN(C)C(=O)Nc1ccc(F)cc1 the results were GASC1 inh -2, T cruzi growth-1 119*, Pf Dd2 inh -32, T cruzi growth-2 103*, T cruzi growth-3 48, NIH3T3 tox 20 and NIH3T3 tox 2 58*.
O=C(Nc1ccc(F)cc1)N1CCCCN2[C@@H](CO)[C@@H](c3ccc(C#Cc4ccccn4)cc3)[C@@H]2C1 was read as GASC1 inh -1, T cruzi growth-1 110*, Pf Dd2 inh -51, T cruzi growth-2 103*, T cruzi growth-3 97*, NIH3T3 tox 16 and NIH3T3 tox 2 35*.
CCOc1ccccc1NC(=O)C(C)Oc1ccc(OC)cc1 (stereo not given) was read as IDH1 mut inh 0.
Screening O=C(NC1CCCC1)N1CCCCN2[C@H](CO)[C@H](c3ccc(/C=C/c4ccccc4)cc3)[C@@H]2C1 returned GASC1 inh 0, T cruzi growth-1 114*, Pf Dd2 inh 29, T cruzi growth-2 95*, T cruzi growth-3 100*, NIH3T3 tox 16 and NIH3T3 tox 2 103*.
`C[C@@H]1CN([C@H](C)CO)C(=O)c2cccc(NC(=O)c3nc4ccccc4s3)c2O[C@H]1CN(C)C(=O)Nc1ccc(C(F)(F)F)cc1` gave GASC1 inh -1, T cruzi growth-1 93*, Pf Dd2 inh -86*, IDH1 mut inh -1, T cruzi growth-2 inconclusive, T cruzi growth-3 inconclusive, NIH3T3 tox 19 and NIH3T3 tox 2 50*.
Screening O=C1C(=O)N(Cc2ccco2)C(c2cccc(Oc3ccccc3)c2)C1C(=O)c1cccs1 (stereo not given) returned IDH1 mut inh 0.
C[C@@H]1CN([C@@H](C)CO)C(=O)Cc2cc(NS(=O)(=O)c3ccc(F)cc3)ccc2O[C@H]1CN(C)CC1CCCCC1 was read as GASC1 inh 2, T cruzi growth-1 106*, Pf Dd2 inh -18, IDH1 mut inh 2, T cruzi growth-2 112*, T cruzi growth-3 54, NIH3T3 tox 6 and NIH3T3 tox 2 103*.
`O=C(COc1ccc(Cl)cc1Cl)Nc1c[nH]c(=O)[nH]c1=O` gave IDH1 mut inh 0.
`Cc1noc(C)c1S(=O)(=O)N(C)C[C@@H]1OCCCC[C@H](C)Oc2ccc(NC(=O)Nc3ccc(C(F)(F)F)cc3)cc2C(=O)N([C@H](C)CO)C[C@H]1C` gave GASC1 inh -1, T cruzi growth-1 92, Pf Dd2 inh -50 and IDH1 mut inh -2.
Screening N#Cc1ccc(-c2ccc3c(c2)[C@@H]2[C@@H](CCN2S(=O)(=O)c2ccccc2F)[C@H](CO)N3)cc1 returned GASC1 inh 0, T cruzi growth-1 36 and Pf Dd2 inh 24.
